Experimental data reported in publication PMC5010146 (European journal of medicinal chemistry, 2016).
One block for each compound: values may come before it.

What was measured:
[1] = molecular target: T1, 15-LOX-1 (Homo sapiens, UniProt P16050); assay: 15-LOX-1 enzyme inhibition, UV absorbance; assay type: biochemical
T1 sequence (P16050 1-662): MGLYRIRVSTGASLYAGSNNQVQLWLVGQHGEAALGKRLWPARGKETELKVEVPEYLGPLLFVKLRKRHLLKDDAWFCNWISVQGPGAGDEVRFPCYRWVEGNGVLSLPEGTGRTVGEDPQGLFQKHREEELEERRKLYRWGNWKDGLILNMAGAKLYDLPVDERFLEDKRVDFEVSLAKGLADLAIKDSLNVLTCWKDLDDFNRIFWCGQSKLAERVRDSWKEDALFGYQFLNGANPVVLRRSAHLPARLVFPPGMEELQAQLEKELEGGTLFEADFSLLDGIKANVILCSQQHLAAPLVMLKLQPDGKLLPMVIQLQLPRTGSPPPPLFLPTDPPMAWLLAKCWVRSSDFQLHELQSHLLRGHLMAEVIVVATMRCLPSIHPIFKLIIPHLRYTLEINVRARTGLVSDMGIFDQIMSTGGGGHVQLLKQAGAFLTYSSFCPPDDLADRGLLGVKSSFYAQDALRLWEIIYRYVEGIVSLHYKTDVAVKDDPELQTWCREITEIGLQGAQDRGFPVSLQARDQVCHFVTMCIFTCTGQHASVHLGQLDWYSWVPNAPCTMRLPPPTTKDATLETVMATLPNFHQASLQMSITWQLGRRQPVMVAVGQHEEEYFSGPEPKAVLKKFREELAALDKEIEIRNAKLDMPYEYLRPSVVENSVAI

[2] = test system: HT-22 cells; assay: Glutamate-induced cell death, xCELLigence impedance and MTT; assay type: cell-based
[3] = test system: 15-LOX-1; conditions: mouse, transient cerebral ischemia; cited from earlier work
[4] = test system: HT-22 cells; assay: Glutamate-induced lipid peroxidation, BODIPY staining, FACS; assay type: cell-based; conditions: 1 μM, 16 h after initiation of glutamate challenge
Summary of the method: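 HT-22 cells were seeded at 5x10^4 per well, left overnight, then exposed to 4 mM glutamate with or without test compound (10 µM) or 1 µM reference inhibitor for 6–7 h or 14–16 h. Staining used BODIPY 581/591 C11 (2 µM final, 1 h, 37°C). The red-to-green fluorescence shift was read by FACS at 488 nm excitation. At least three independent experiments, triplicates.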

[5] = molecular target: T2, human 15-lipoxygenase-1 (15-LOX-1) (Homo sapiens, UniProt P16050); assay: Michaelis-Menten enzyme kinetics analysis of 15-LOX-1 inhibition; assay type: biochemical; conditions: Lineweaver-Burk: Km increases, Vmax constant
T2 sequence (P16050 1-662): T1 sequence (P16050 1-662)

SMILES: CCCCNC(=O)c1cc(-c2ccc(Br)cc2)sc1N [Compound 3m, 2-amino-5-(4-bromophenyl)-N-butylthiophene-3-carboxamide]
inhibitory potency in words [1]: inactive

SMILES: c1ccc2c(c1)SCc1c-2[nH]c2ccccc12 [PD-146176]
protection against glutamate toxicity compared with ThioLox ([2]; 1 μM): Comparable results
effect on infarct size [3]: significantly reduced the infarct size
effect on boost of lipid peroxides [4]: significantly attenuated

SMILES: CCCCNC(=O)c1cc(Cc2ccccc2)sc1N [Compound 3n, 2-amino-5-benzyl-N-butylthiophene-3-carboxamide]
inhibitory potency in words [1]: inactive

Further lines, with some results ahead:

inhibitory potency in words [1]: inactive
SMILES: CCCCNC(=O)c1cc(-c2ccc(Cl)cc2)sc1N [Compound 3l, 2-amino-N-butyl-5-(4-chlorophenyl)thiophene-3-carboxamide]

mechanism of 15-LOX-1 inhibition [5]: competitive inhibition
SMILES: CCCCNC(=O)c1cc(-c2ccccc2)sc1N [Compound A9, 2-amino-N-butyl-5-phenylthiophene-3-carboxamide]
time of addition after glutamate challenge at which cells were still protected ([2]; post-treatment 5 and 10 μM, added 2-8 h after glutamate): up to 8 h
